One block for each molecule: values may come before it.
Experiments:
Format in all cases: functional
[1] = Antioxidant activity assessed as trolox equivalent of ABTS free radical scavenging activity after 6 mins by […]
In short: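 ABTS radical cation solution was added to compounds (0.2–6.25 mM). Decrease in absorbance at 734 nm was read exactly 6 min after mixing, with ethanol blanks. A Trolox standard curve (final 0–20 µM in ethanol) gives TEAC, the mM Trolox equivalent to 1 mM compound. Run in triplicate.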

[2] = Antioxidant activity assessed as reduction of […]/ferricyanide complex after 20 mins by spectrophotometry
In short: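 Compounds (1.6–6.25 mM) mixed with 0.2 M phosphate buffer, pH 6.6, and 1% potassium ferricyanide, 20 min at 50 °C. Stopped with 1% TCA and centrifuged at 2790 g for 10 min. Supernatant plus water and 0.1% FeCl3 read at 700 nm. EC50 is the concentration giving absorbance 0.5. Mean ± SD of triplicates.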

[3] = Antioxidant activity assessed as inhibition of Fe(3+)/ascorbate-induced lipid peroxidation in liposomes after 1 hr by TBARS assay
In short: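 Lecithin liposomes were sonicated in 10 mmol/L phosphate buffer, pH 7.4. Final mix: 3.08 mg liposome/mL, 123.2 µmol FeCl3, 123.2 µmol ascorbic acid, test compound 0.025–0.4 mM. Incubated 1 h at 37 °C. MDA measured by TBA reaction; n-butanol layer read at 532 nm against a lecithin-free blank. EC50 is the concentration reducing TBARS to 50% of control.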

[4] = test system: Radical scavenging activity; assay: Antioxidant activity assessed as DPPH radical scavenging activity after 30 mins by spectrophotometry
In short: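 Test compounds (0.2–6.25 mM) dissolved in DMSO, added to 6×10^-5 M methanolic DPPH. Mixture held 30 min at room temperature in the dark, then absorbance read at 517 nm against methanol. Scavenging % = [1 − A_sample/A_control] × 100, with a negative control lacking sample. Triplicates averaged; EC50 taken from dose–response.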

SNB-75 = assay: Growth inhibition in human SNB75 cells assessed as viable cells at 10 uM after 48 hrs by sulforhodamine B assay; details: SNB-75, 48 h, read-out: Activity
SF-268 = assay: Growth inhibition in human SF268 cells assessed as viable cells at 10 uM after 48 hrs by sulforhodamine B assay; details: SF-268, 48 h, read-out: Activity
SNB-19 = assay: Growth inhibition in human SNB19 cells assessed as viable cells at 10 uM after 48 hrs by sulforhodamine B assay; details: SNB-19, 48 h, read-out: Activity
SF-539 = assay: Growth inhibition in human SF539 cells assessed as viable cells at 10 uM after 48 hrs by sulforhodamine B assay; details: SF-539, 48 h, read-out: Activity
U-251 = assay: Growth inhibition in human U251 cells assessed as viable cells at 10 uM after 48 hrs by sulforhodamine B assay; details: U-251, 48 h, read-out: Activity
In short: (§1)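 NCI 60-line screen, single dose 10^-5 M, 48 h continuous exposure. Cells grown in RPMI 1640 with 5% FBS and 2 mM L-glutamine, plated at 5000–40,000 cells/well and preincubated 24 h at 37 °C, 5% CO2. Drug stocks in DMSO. Endpoint: TCA fixation, SRB staining, absorbance at 515 nm. Growth % relative to untreated controls and time-zero plates.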

SK-MEL-2 = assay: Growth inhibition in human SK-MEL-2 cells assessed as viable cells at 10 uM after 48 hrs by sulforhodamine B assay; details: SK-MEL-2, 48 h, read-out: Activity
M14 = assay: Growth inhibition in human M14 cells assessed as viable cells at 10 uM after 48 hrs by sulforhodamine B assay; details: M14, 48 h, read-out: Activity; in short: as §1
NCI/ADR-RES = assay: Growth inhibition in human NCI/ADR-RES cells assessed as viable cells at 10 uM after 48 hrs by sulforhodamine B assay; details: read-out: Activity; in short: as §1
BT-549 = assay: Growth inhibition in human BT549 cells assessed as viable cells at 10 uM after 48 hrs by sulforhodamine B assay; details: BT-549, 48 h, read-out: Activity; in short: as §1
OVCAR-8 = assay: Growth inhibition in human OVCAR8 cells assessed as viable cells at 10 uM after 48 hrs by sulforhodamine B assay; details: OVCAR-8, 48 h, read-out: Activity
UACC-62 = assay: Growth inhibition in human UACC62 cells assessed as viable cells at 10 uM after 48 hrs by sulforhodamine B assay; details: UACC-62, 48 h, read-out: Activity
SN12C = assay: Growth inhibition in human SN12C cells assessed as viable cells at 10 uM after 48 hrs by sulforhodamine B assay; details: read-out: Activity; in short: as §1
IGROV-1 = assay: Growth inhibition in human IGROV1 cells assessed as viable cells at 10 uM after 48 hrs by sulforhodamine B assay; details: IGROV-1, 48 h, read-out: Activity
TK-10 = assay: Growth inhibition in human TK10 cells assessed as viable cells at 10 uM after 48 hrs by sulforhodamine B assay; details: TK-10, 48 h, read-out: Activity; in short: as §1
PC-3 = assay: Growth inhibition in human PC3 cells assessed as viable cells at 10 uM after 48 hrs by sulforhodamine B assay; details: PC-3, 48 h, read-out: Activity; in short: as §1
MDA-MB-468 = assay: Growth inhibition in human MDA-MB-468 cells assessed as viable cells at 10 uM after 48 hrs by sulforhodamine B assay; details: MDA-MB-468, 48 h, read-out: Activity; in short: as §1
A498 = assay: Growth inhibition in human A498 cells assessed as viable cells at 10 uM after 48 hrs by sulforhodamine B assay; details: A498, 48 h, read-out: Activity; in short: as §1
LOX IMVI = assay: Growth inhibition in human LOXIMVI cells assessed as viable cells at 10 uM after 48 hrs by sulforhodamine B assay; details: read-out: Activity
MDA-MB-435 = assay: Growth inhibition in human MDA-MB-435 cells assessed as viable cells at 10 uM after 48 hrs by sulforhodamine B assay; details: MDA-MB-435, 48 h, read-out: Activity
UACC-257 = assay: Growth inhibition in human UACC257 cells assessed as viable cells at 10 uM after 48 hrs by sulforhodamine B assay; details: UACC-257, 48 h, read-out: Activity
SK-MEL-28 = assay: Growth inhibition in human SK-MEL-28 cells assessed as viable cells at 10 uM after 48 hrs by sulforhodamine B assay; details: SK-MEL-28, 48 h, read-out: Activity; in short: as §1
T47D = assay: Growth inhibition in human T47D cells assessed as viable cells at 10 uM after 48 hrs by sulforhodamine B assay; details: read-out: Activity
DU-145 = assay: Growth inhibition in human DU145 cells assessed as viable cells at 10 uM after 48 hrs by sulforhodamine B assay; details: DU-145, 48 h, read-out: Activity; in short: as §1
OVCAR-4 = assay: Growth inhibition in human OVCAR4 cells assessed as viable cells at 10 uM after 48 hrs by sulforhodamine B assay; details: OVCAR-4, 48 h, read-out: Activity
CAKI-1 = assay: Growth inhibition in human Caki1 cells assessed as viable cells at 10 uM after 48 hrs by sulforhodamine B assay; details: CAKI-1, 48 h, read-out: Activity; in short: as §1
SK-MEL-5 = assay: Growth inhibition in human SK-MEL-5 cells assessed as viable cells at 10 uM after 48 hrs by sulforhodamine B assay; details: SK-MEL-5, 48 h, read-out: Activity
UO-31 = assay: Growth inhibition in human UO31 cells assessed as viable cells at 10 uM after 48 hrs by sulforhodamine B assay; details: UO-31, 48 h, read-out: Activity; in short: as §1
ACHN = assay: Growth inhibition in human ACHN cells assessed as viable cells at 10 uM after 48 hrs by sulforhodamine B assay; details: read-out: Activity; in short: as §1
SF-295 = assay: Growth inhibition in human SF295 cells assessed as viable cells at 10 uM after 48 hrs by sulforhodamine B assay; details: SF-295, 48 h, read-out: Activity
MCF7 = assay: Growth inhibition in human MCF7 cells assessed as viable cells at 10 uM after 48 hrs by sulforhodamine B assay; details: MCF7, 48 h, read-out: Activity; in short: as §1
MDA-MB-231 = assay: Growth inhibition in human MDA-MB-231/ATCC cells assessed as viable cells at 10 uM after 48 hrs by sulforhodamine B assay; details: MDA-MB-231, 48 h, read-out: Activity; in short: as §1
[5] = Growth inhibition in human Hs 578T cells assessed as viable cells at 10 uM after 48 hrs by sulforhodamine B assay; details: read-out: Activity; in short: as §1
OVCAR-5 = assay: Growth inhibition in human OVCAR5 cells assessed as viable cells at 10 uM after 48 hrs by sulforhodamine B assay; details: OVCAR-5, 48 h, read-out: Activity
OVCAR-3 = assay: Growth inhibition in human OVCAR-3 cells assessed as viable cells at 10 uM after 48 hrs by sulforhodamine B assay; details: OVCAR-3, 48 h, read-out: Activity
Malme-3M = assay: Growth inhibition in human MALME-3M cells assessed as viable cells at 10 uM after 48 hrs by sulforhodamine B assay; details: read-out: Activity
SK-OV-3 = assay: Growth inhibition in human SKOV3 cells assessed as viable cells at 10 uM after 48 hrs by sulforhodamine B assay; details: SK-OV-3, 48 h, read-out: Activity; in short: as §1
786-0 = assay: Growth inhibition in human 786-0 cells assessed as viable cells at 10 uM after 48 hrs by sulforhodamine B assay; details: 786-0, 48 h, read-out: Activity; in short: as §1

EC50 [1]: 1030 µM | EC50 [2]: 510 µM | EC50 [3]: 49 µM | EC50 [4]: 1780 µM
SMILES: O=C1Nc2ccc(Cl)cc2C12Nc1ccccc1S2 (configuration not stated)
viability at 10 µM (SNB-75): 55.8% | viability at 10 µM (SF-268): 83.2% | viability at 10 µM (SNB-19): 107% | viability at 10 µM (SF-539): 97.4% | viability at 10 µM (U-251): 98.5%

EC50 [1]: 1630 µM | EC50 [2]: 800 µM | EC50 [3]: 87 µM | EC50 [4]: 1300 µM
SMILES: O=C1Nc2ccc([N+](=O)[O-])cc2C12Nc1ccccc1S2 (configuration not stated)

Continued, molecule first:

SMILES: Cc1ccc2c(c1)C1(Nc3ccccc3S1)C(=O)N2 (configuration not stated)
EC50 [1]: 1020 µM | EC50 [2]: 1360 µM | EC50 [3]: 41 µM | EC50 [4]: 1300 µM

SMILES: Cc1ccc2c(c1)C1(Nc3ccccc3S1)C(=O)N2C (configuration not stated)
EC50 [1]: 980 µM | EC50 [2]: 700 µM | EC50 [3]: 34 µM | EC50 [4]: 980 µM

SMILES: CN1C(=O)C2(Nc3ccccc3S2)c2cc(OC(F)(F)F)ccc21 (configuration not stated)
viability at 10 µM (SK-MEL-2): 101% | viability at 10 µM (M14): 102% | viability at 10 µM (NCI/ADR-RES): 100% | viability at 10 µM (BT-549): 108% | viability at 10 µM (SNB-75): 55.3% | viability at 10 µM (SF-268): 97.7% | viability at 10 µM (SNB-19): 92.4% | EC50 [1]: 1370 µM | viability at 10 µM (SF-539): 116% | viability at 10 µM (OVCAR-8): 99.1% | viability at 10 µM (UACC-62): 80.4% | viability at 10 µM (SN12C): 105% | EC50 [2]: 4940 µM | viability at 10 µM (IGROV-1): 86.2% | viability at 10 µM (TK-10): 105% | viability at 10 µM (PC-3): 84.6% | viability at 10 µM (MDA-MB-468): 112% | viability at 10 µM (A498): 108% | viability at 10 µM (U-251): 88.4% | viability at 10 µM (LOX IMVI): 98.6% | EC50 [3]: 84 µM | viability at 10 µM (MDA-MB-435): 100% | viability at 10 µM (UACC-257): 102% | viability at 10 µM (SK-MEL-28): 103% | viability at 10 µM (T47D): 60% | EC50 [4]: 1620 µM | viability at 10 µM (DU-145): 107% | viability at 10 µM (OVCAR-4): 73.4% | viability at 10 µM (CAKI-1): 96.8% | viability at 10 µM (SK-MEL-5): 99.7% | viability at 10 µM (UO-31): 58.3% | viability at 10 µM (ACHN): 80.9% | viability at 10 µM (SF-295): 102% | viability at 10 µM (MCF7): 82.8% | viability at 10 µM (MDA-MB-231): 96.2% | viability at 10 µM [5]: 92.4% | viability at 10 µM (OVCAR-5): 121% | viability at 10 µM (OVCAR-3): 103% | viability at 10 µM (Malme-3M): 98.5% | viability at 10 µM (SK-OV-3): 102% | viability at 10 µM (786-0): 108%

Reference: ChEMBL document CHEMBL1154871, “Synthesis of new spiroindolinones incorporating a benzothiazole moiety as antioxidant agents” (Eur J Med Chem, 2010)
